PMC10204345 (European Journal of Medicinal Chemistry, 2023)
Like-named read-outs stand apart in the source and are kept apart here.

Key:
[1] = target: SARS-CoV-2 3CL^pro (Severe acute respiratory syndrome coronavirus 2, UniProt P0DTD1); format: biochemical
[2] = Microsomal stability assay, mouse; format: in vitro ADME; conditions: microsomes, pH 7.41
Method in brief: (§1)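 Liver microsomes in 100 mM potassium buffer with 5 mM MgCl₂, pH 7.41; test compound at 1 μM. Compound-microsome spiking mix (1.5 μM compound, 0.75 mg/mL microsomes) pre-incubated at 37 °C for 5 min, then started with NADPH (6 mM stock). Sampled at 0, 5, 15, 30 and 45 min, quenched with acetonitrile containing internal standard, centrifuged; supernatant diluted in water for LC/MS.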

[3] = Microsomal stability assay, human; format: in vitro ADME; conditions: microsomes, pH 7.41
Method in brief: as §1

[4] = Single-dose pharmacokinetics in ICR mice; format: in vivo; conditions: single-dose oral administration 20 mg/kg
Method in brief: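 Mice randomly split into IV and PO groups, three per group; single dose 10 mg/kg IV or 20 mg/kg oral. After oral dosing, blood taken at 0.25, 0.5, 1, 2, 4, 6, 8 and 24 h. Plasma (20 μL) protein-precipitated with methanol containing 100 ng/mL internal standard, vortexed, centrifuged at 18000g for 10 min, analysed by LC-MS/MS. AUC(0-t) derived by pharmacokinetic modelling.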

Row | Compound | half-life at 0.75 h, 1 µM [2] | half-life at 0.75 h, 1 µM [3] | decrease of 3CL^pro inhibitory activity compared to 11b [1] | other results
1 | CC(C)(C)OC[C@H](NS(=O)(=O)C(F)(F)F)C(=O)N1[C@@H]2CC[C@@H](C2)[C@H]1C(=O)N[C@@H](C[C@@H]1CCNC1=O)C(=O)c1nc2ccccc2s1 [11g, (1R, 3S, 4S)-N-((S)-1-(benzo[d]thiazol-2-yl)-1-oxo-3-((S)-2-oxopyrrolidin-3-yl)propan-2-yl)-2-(O-(tert-butyl)-N-((trifluoromethyl)sulfonyl)-L-seryl)-2-azabicyclo [2.2.1] heptane-3-carboxamide] |  |  |  | decrease of enzyme activity compared to 11e [1]: 3 times
2 | CN(C)S(=O)(=O)N[C@H](C(=O)N1[C@@H]2CC[C@@H](C2)[C@H]1C(=O)N[C@@H](C[C@@H]1CCNC1=O)C(=O)c1nc2ccccc2s1)C(C)(C)C [11f, (1R, 3S, 4S)-N-((S)-1-(benzo[d]thiazol-2-yl)-1-oxo-3-((S)-2-oxopyrrolidin-3-yl)propan-2-yl)-2-((S)-2-((N,N-dimethylsulfamoyl)amino)-3,3-dimethylbutanoyl)-2-azabicyclo [2.2.1] heptane-3-carboxamide] | 0.85 min | 3.25 min |  | 
3 | CC(C)(C)[C@H](NS(=O)(=O)C(F)(F)F)C(=O)N1[C@@H]2CC[C@@H](C2)[C@H]1C(=O)N[C@@H](C[C@@H]1CCNC1=O)C(=O)c1nc2ccccc2s1 [11e, (1R, 3S, 4S)-N-((S)-1-(benzo[d]thiazol-2-yl)-1-oxo-3-((S)-2-oxopyrrolidin-3-yl)propan-2-yl)-2-((S)-3,3-dimethyl-2-((trifluoromethyl)sulfonamido)butanoyl)-2-azabicyclo [2.2.1] heptane-3-carboxamide] |  |  | 8 folds | half-life at 1 μM [2]: > 120 min; half-life at 1 μM [3]: > 120 min; AUC(0-t) higher than that of 11b [4]: 2.4 times; AUC(0-t) higher than that of nirmatrelvir [4]: 5 times
4 | COc1ccc(C[C@H](NS(=O)(=O)C(F)(F)F)C(=O)N2[C@@H]3CC[C@@H](C3)[C@H]2C(=O)N[C@@H](C[C@@H]2CCNC2=O)C(=O)c2nc3ccccc3s2)cc1 [11h, (1R, 3S, 4S)-N-((S)-1-(benzo[d]thiazol-2-yl)-1-oxo-3-((S)-2-oxopyrrolidin-3-yl)propan-2-yl)-2-((S)-3-(4-methoxyphenyl)-2-((trifluoromethyl)sulfonamido)propanoyl)-2-azabicyclo [2.2.1] heptane-3-carboxamide] |  |  |  | decrease of enzyme activity compared to 11e [1]: 6 times
5 | CC(C)(F)C(=O)N[C@H](C(=O)N1[C@@H]2CC[C@@H](C2)[C@H]1C(=O)N[C@@H](C[C@@H]1CCNC1=O)C(=O)c1nc2ccccc2s1)C(C)(C)C [11c, (1R,3S,4S)-N-((S)-1-(benzo[d]thiazol-2-yl)-1-oxo-3-((S)-2-oxopyrrolidin-3-yl)propan-2-yl)-2-((S)-2-(2-fluoro-2-methylpropanamido)-3,3-dimethylbutanoyl)-2-azabicyclo[2.2.1]heptane-3-carboxamide] | 4.82 min | 18 min |  | decrease of 3CL^pro inhibitory activity compared to 11b ([1]; ratio of IC50 to that of 11b): 11 folds
6 | CC(C)(C)OC(=O)N[C@H](C(=O)N1[C@@H]2CC[C@@H](C2)[C@H]1C(=O)N[C@@H](C[C@@H]1CCNC1=O)C(=O)c1nc2ccccc2s1)C(C)(C)C [11a, tert-butyl ((S)-1-((1R,3S,4S)-3-(((S)-1-(benzo[d]thiazol-2-yl)-1-oxo-3-((S)-2-oxopyrrolidin-3-yl)propan-2-yl)carbamoyl)-2-azabicyclo[2.2.1]heptan-2-yl)-3,3-dimethyl-1-oxobutan-2-yl)carbamate] |  |  | 45 folds | 
7 | CC(C)(C)[C@H](NC(=O)C(F)(F)F)C(=O)N1C[C@H]2[C@@H]([C@H]1C(=O)N[C@H](C#N)C[C@@H]1CCNC1=O)C2(C)C [nirmatrelvir, reference compound] | 17.7 min | 35.5 min |  | 
8 | CC(C)(C)[C@H](NC(=O)C(F)(F)F)C(=O)N1[C@@H]2CC[C@@H](C2)[C@H]1C(=O)N[C@@H](C[C@@H]1CCNC1=O)C(=O)c1nc2ccccc2s1 [11b, (1R,3S,4S)-N-((S)-1-(benzo[d]thiazol-2-yl)-1-oxo-3-((S)-2-oxopyrrolidin-3-yl)propan-2-yl)-2-((S)-3,3-dimethyl-2-(2,2,2-trifluoroacetamido)butanoyl)-2-azabicyclo[2.2.1]heptane-3-carboxamide] | 7.74 min | 11.6 min |  | 
9 | [2H]C([2H])([2H])C(=O)N[C@H](C(=O)N1[C@@H]2CC[C@@H](C2)[C@H]1C(=O)N[C@@H](C[C@@H]1CCNC1=O)C(=O)c1nc2ccccc2s1)C(C)(C)C [11d, (1R, 3S, 4S)-2-((S)-2-(acetamido-2,2,2-d3)-3,3-dimethylbutanoyl) -N-((S)-1-(benzo[d]thiazol-2-yl)-1-oxo-3-((S)-2-oxopyrrolidin-3-yl)propan-2-yl)-2-azabicyclo [2.2.1] heptane-3-carboxamide] | 33.8 min | 42.2 min | 5 folds | 
